Sampled rows, rich in hits. Any-hit rate of the full collection: about 1.4%.
FXIa inh 1536 = human FXIa protease inhibitors, primary screen, biochemical, 1536-well. Coagulation factor XI (Homo sapiens), P03951. AID 798, 2007. inhibition, % at 5 µM. 220,000 tested, 0.14% active. purified FXIa, Boc-Glu-Ala-Arg-AMC fluorogenic substrate;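 active = inhibition of at least 40%; inactive = inhibition below 40%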;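 also: fluorescence of freed AMC excited at 355 nm; 0% = enzyme without compound and 100% = no enzyme blank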
Target sequence (P03951 19-387 limits assumed): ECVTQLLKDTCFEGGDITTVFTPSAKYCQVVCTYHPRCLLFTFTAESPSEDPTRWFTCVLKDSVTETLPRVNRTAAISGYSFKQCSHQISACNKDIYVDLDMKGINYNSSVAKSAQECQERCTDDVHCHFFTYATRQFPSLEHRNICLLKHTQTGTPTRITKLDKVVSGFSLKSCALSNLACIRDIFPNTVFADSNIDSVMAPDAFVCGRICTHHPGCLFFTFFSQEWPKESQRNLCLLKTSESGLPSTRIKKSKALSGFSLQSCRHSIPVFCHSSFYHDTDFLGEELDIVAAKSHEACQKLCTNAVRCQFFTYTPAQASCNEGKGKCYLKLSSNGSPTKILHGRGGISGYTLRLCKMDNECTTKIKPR
Target sequence (P03951 388-625 limits assumed): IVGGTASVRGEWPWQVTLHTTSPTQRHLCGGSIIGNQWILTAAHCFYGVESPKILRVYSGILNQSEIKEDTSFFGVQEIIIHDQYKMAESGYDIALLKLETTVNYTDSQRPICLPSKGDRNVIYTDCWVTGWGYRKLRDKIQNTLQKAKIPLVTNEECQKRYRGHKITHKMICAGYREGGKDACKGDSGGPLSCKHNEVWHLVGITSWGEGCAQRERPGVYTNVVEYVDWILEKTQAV
Thrombin inh = human alpha-thrombin inhibitors, primary screen, counter-screen for coagulation protease inhibitor project, biochemical, 1536-well, fluorogenic AMC substrate. AID 1046, 2008. Prothrombin (Homo sapiens), P00734. Boc-VPR-AMC fluorogenic substrate cleavage. inhibition, % at 5 µM. 220,000 tested, 0.26% active;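 active = inhibition at or above 40%; inactive = inhibition below 40%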;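 also: 0% = enzyme with no compound and 100% = wells without enzyme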
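System: human alpha-thrombin protein; Compound dosing: one concentration per compound, 5 µM, with 0.2% DMSO; Timing: reaction at room temperature; Technique: AMC fluorescence, 355/460 nm; Controls: enzyme without compound as high, wells lacking enzyme as low.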
FXIIa inh = human FXIIa protease inhibitors, primary screen, biochemical, 1536-well; Coagulation factor XII (Homo sapiens), P00748; purified FXIIa, Boc-QGR-AMC fluorogenic substrate, 2 h; inhibition, % at 5 µM; 220,000 tested, 0.3% active; AID 800, 2007; in the data active = inhibition above about 40%;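 also: 0% = enzyme with no compound and 100% = blank without enzyme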
KLK5 inh = human KLK5 protease inhibitors, primary screen, biochemical, 1536-well; recombinant hK5, fluorogenic AMC substrate cleavage; inhibition, % at 5 µM; 210,000 tested, 0.59% active; AID 873, 2007;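 active = inhibition of 40% or more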;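 also: 0% = enzyme controls without compound and 100% = no-enzyme blanks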
Calpain2 inh = inhibitors of pig calpain II, primary screen, biochemical, fluorogenic peptide substrate, 1536-well. purified calpain II, 30 min. inhibition, % at 16 µM. 220,000 tested, 0.37% active;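 active = inhibition above about 50%, limit read from the data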
An asterisk follows results filed as active; / = no result given.

SMILES	FXIa inh 1536	Thrombin inh	FXIIa inh	KLK5 inh	Calpain2 inh
COC(=O)c1ccc(NC(=O)CCn2cccc2)cc1	-2	-2	10	-3	-18
CS(=O)(=O)N1CCN(C(=O)c2ccccc2F)CC1	8	7	8	116*	1
Cn1c(N)c(C(=O)COC(=O)c2ncc(Cl)c(Cl)c2Cl)c(=O)n(C)c1=O	-2	-13	6	3	62*
CS(=O)(=O)Oc1ccc(/C=N/NC(=O)c2ccncc2)cc1	1	-12	7	-18	-12
O=C(Cc1ccc(F)cc1)N/N=C/c1ccncc1	19	30	36	55*	22
Cc1cc(NC(=O)COc2nnc(-c3ccccc3)c3ccccc23)no1	7	13	23	58*	17
O=C(CSc1nnc(Cc2ccccc2)n1-c1ccc(Cl)cc1)N1CCOCC1	-2	-16	-11	2	-9
COc1cccc(-c2nnc(SCC(=O)NCc3ccc4c(c3)OCO4)n2Cc2ccco2)c1	0	-20	-5	4	-60
CCOC(=O)Cn1c(=O)oc2cc(S(=O)(=O)NCCc3ccc(C)cc3)ccc21	22	57*	18	58*	-6
COc1ccc(C)cc1NC(=O)CSc1nnc(COc2ccc(Cl)cc2)n1Cc1ccco1	15	-7	52*	-3	39
C=CCn1c(CNC(=O)c2ccccc2F)nnc1SCC(=O)NC(C)c1ccccc1 (configuration not stated)	-4	-3	6	3	-7
COC(=O)c1scc(C)c1NC(=O)Cc1ccccc1	3	4	3	70*	7
CC(C)c1ccc(NC(=O)C2CCCN(S(=O)(=O)c3cnc[nH]3)C2)cc1 (configuration not stated)	-2	8	-1	62*	10
COc1ccc(NC(=O)C2CCCN(S(=O)(=O)c3cccc4cccnc34)C2)c(OC)c1 (configuration not stated)	13	21	33	113*	124*
CN(c1ccc(C(=O)NCc2ccccc2)cc1)S(C)(=O)=O	6	25	23	40*	6
FC(F)(F)c1nnc2ccc(NCc3cccnc3)nn12	-2	-10	2	0	-8
Cc1cc(C)n(/N=C/c2ccccc2)c(=O)c1C#N	0	-6	57*	-11	21
CCOC(=O)C1(Cc2ccccc2C)CCCN(C(=O)c2cc(CC)nn2C)C1 (configuration not stated)	3	-5	9	4	-17
O=C(Nc1cccc2oc(=O)ccc12)c1ccc([N+](=O)[O-])cc1[N+](=O)[O-]	-4	-12	2	-19	64*
NNc1nc2ccc(F)cc2s1	17	22	36	43*	27
O=c1[nH]nc(SCc2nc3ccccc3s2)n1C1CC1	-1	7	2	-1	-30
Cc1ccc(C)c(NC(=O)Cn2nnc(C(=O)Nc3c(C)cccc3C)c2N)c1	-2	5	13	52*	19
Cc1cc(C)cc(C(=O)NCC(=O)OCc2c(C)noc2C)c1	-4	-7	4	-29	0
CCc1cc2c(=O)c(-c3nc(C)cs3)coc2cc1OC(C)C(=O)NCCO (configuration not stated)	10	-4	14	-9	55*
CCOC(=O)N1CCN(C(=O)CSCC(=O)Nc2nc(-c3ccc(OC)cc3)cs2)CC1	-10	-10	-1	-26	-25
SMILES	FXIa inh 1536	Thrombin inh	FXIIa inh	KLK5 inh	Calpain2 inh
CCOc1c(CNCCNC(=O)c2nonc2N)cccc1OC	2	1	17	4	-11
COc1ccc(OC)c(N(CC(=O)N2CCN(c3cc(Cl)ccc3C)CC2)S(C)(=O)=O)c1	6	-2	10	-20	57*
CS(=O)(=O)N1CCN(C(=O)c2c(F)cccc2F)CC1	6	0	17	7	15
CCCCCC(=O)N1CC2(CC(c3cccc(NC(=O)CC)c3)=NO2)C[C@H]1C(N)=O (some centres not stated)	1	-4	7	2	6
Cc1cccc(NCN2C(=O)c3ccccc3C2=O)c1	3	-1	14	5	3
CN(/N=C/c1ccc2c(c1)OCO2)c1nc(N2CCOCC2)nc(N2CCOCC2)n1	1	-11	100*	-3	39
CCn1c([N+](=O)[O-])nc2c1c(=O)[nH]c(=O)n2C	-6	-6	8	-3	-21
CC(C)(C)c1ccc(C(=O)Cn2nc(C(=O)O)c3ccccc3c2=O)cc1	30	29	12	44*	10
C=C(CCC(=O)c1ccccc1)C(=O)c1ccccc1	-1	41*	-6	19	13
CCCC(=O)Nc1ccc(C(=O)Nc2ccc([N+](=O)[O-])cc2OC)cc1	-4	1	-2	-20	27
COC(=O)c1sccc1NC(=O)CSCCc1ccncc1	1	-2	-4	-6	-4
CC(C)c1cc(N2CCC(=O)NC2=O)cc(C(=O)O)c1O	-4	-8	10	-16	-86
CCOc1cc2c3c(c1)C1(C(=O)N3C(C)(C)C=C2C)C(C#N)=C(N)Oc2cc(O)ccc21 (configuration not stated)	-5	-4	-2	-6	-24
N#CCC(CNc1ncc(C(F)(F)F)cc1Cl)OC(=O)c1ccc(Cl)cc1Cl (configuration not stated)	-5	14	-3	17	41
CCCn1c(/N=C/c2ccc3c(c2)OCO3)nc2ccccc21	5	14	12	43*	9
Cc1ccc(-c2csc(NC(=S)NC(=O)c3ccco3)n2)cc1	10	2	18	-5	57*
CC(C)Nc1nnc(Sc2ccc(Cl)cc2[N+](=O)[O-])s1	-1	-5	4	-7	71*
CCOC1OC(=O)C(Cl)=C1Nc1cc(C)ccc1C (configuration not stated)	-3	1	5	-16	28
COc1cccc(/C=N/n2c(N)c(S(=O)(=O)c3cccs3)c3nc4ccccc4nc32)c1OC	4	18	44*	9	-178
CC(N=Cc1cc([N+](=O)[O-])ccc1O)c1ccccc1 (configuration not stated)	17	-5	8	0	-16
COC(=O)c1cccc(NC(=O)NC(=O)c2ccc(Cl)cc2)c1	11	12	24	70*	42
Cn1ncc(Oc2ccc([N+](=O)[O-])cc2)c(Cl)c1=O	25	-1	42*	71*	8
CC(CN1C(C)CCCC1C)OC(=O)c1ccc(Cl)cc1Cl (configuration not stated)	25	10	45*	34	17
